Bioassay records from PubChem BioAssay.
Sampled rows, rich in hits. Any-hit rate of the full collection: about 1.9%.
CHRM4 PAM: potentiates acetylcholine response at human M4 receptor | hit rate 0.4% among 360,000 | CHO-K1 hM4/Gqi5, Fluo-8 calcium fluorescence, ACh EC20; 0% = ACh EC20, 100% = maximal ACh | activation, % at 3 µM | AID 624126 | P08173;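 active = activation above its plate's cutoff, the mean activation of sample wells plus 3 SD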
CHRM5 PAM: positive allosteric modulators of human muscarinic M5 receptor; P08912; CHO-K1 hM5, Fluo-8 calcium, ACh EC20 PAM; 0% = ACh EC20, 100% = ACh EC100; activation, % at 3 µM; hit rate 0.3% among 360,000; AID 624038;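 active = activation above the run cutoff, the mean activation of all test compounds plus 3 SD, cut at about 18% in these data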
Target sequence (P08912 whole entry, looked up): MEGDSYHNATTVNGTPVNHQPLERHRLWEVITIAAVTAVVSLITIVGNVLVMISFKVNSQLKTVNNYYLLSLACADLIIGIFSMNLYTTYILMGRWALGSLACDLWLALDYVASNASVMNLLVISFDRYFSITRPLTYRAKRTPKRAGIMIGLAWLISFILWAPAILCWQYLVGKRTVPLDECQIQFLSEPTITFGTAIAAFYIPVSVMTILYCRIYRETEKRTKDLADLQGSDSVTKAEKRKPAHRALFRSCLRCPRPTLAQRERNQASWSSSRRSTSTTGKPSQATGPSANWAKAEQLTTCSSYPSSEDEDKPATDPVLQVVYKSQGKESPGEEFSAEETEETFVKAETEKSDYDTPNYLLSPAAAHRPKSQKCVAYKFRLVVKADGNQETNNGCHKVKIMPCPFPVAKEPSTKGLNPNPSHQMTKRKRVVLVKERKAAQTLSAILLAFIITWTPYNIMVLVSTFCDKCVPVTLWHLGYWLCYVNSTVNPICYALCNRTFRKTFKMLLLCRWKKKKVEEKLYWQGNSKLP
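Replicates: One well per compound, no replicates | System: Human M5 receptor in CHO-K1 cells | Benchmarks: Low control EC20 acetylcholine (0%), high control EC100 acetylcholine (100%) | Probe or stimulus: Acetylcholine, EC20 level | Times: Fluo-8 loading 80 min at 37 °C plus 30 min room temperature | Signal: Intracellular calcium via Fluo-8 fluorescence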
CHRM5 agonist: agonists of human muscarinic M5 receptor (CHRM5). CHO-K1 hM5 cells, Fluo-8 calcium fluorescence; 0% DMSO wells, 100% maximal acetylcholine response. AID 624037. P08912. activation, % at 3 µM. hit rate 0.19% among 360,000;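 active = activation above the run's mean over test compounds plus 3 SD, cut at about 23% in these data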;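 note: signal is peak over basal fluorescence ratio across the kinetic read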
CHRM4 agonist: agonists of human muscarinic M4 receptor (CHRM4) | hit rate 0.14% among 360,000 | CHO-K1 hM4/Gqi5, Fluo-8 calcium fluorescence; vehicle 0%, full acetylcholine response 100% | P08173 | AID 624127 | activation, % at 3 µM;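 active = activation above the run mean over all test wells plus 3 SD, cut at about 32% in these data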;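 note: peak over basal fluorescence ratio per well then scaled between controls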
CHRM4 antagonist: CHRM4 antagonism in calcium assay; CHO-hM4 cells, ACh EC80, Fluo-8 calcium fluorescence; inhibition, % at 3 µM; hit rate 0.73% among 360,000; AID 624125;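 active = inhibition above its plate's cutoff, the mean inhibition of sample wells plus 3 SD, cut at about 27% in these data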
M5 antag: blocks acetylcholine activation of human M5 receptor. AID 624040. inhibition, % at 3 µM. CHO-hM5 cells, Fluo-8 calcium fluorescence, ACh EC80. hit rate 0.59% among 360,000. P08912;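 active = inhibition above a per-plate cutoff, the mean of that plate's test compounds plus 3 SD, cut at about 27% in these data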
A number is an active result; 0 = inactive.

SMILES | CHRM4 PAM | CHRM5 PAM | CHRM5 agonist | CHRM4 agonist | CHRM4 antagonist | M5 antag
NC(=O)c1ccsc1NC(=O)COC(=O)/C=C/c1ccc([N+](=O)[O-])cc1 | 0 | 0 | 0 | 0 | 0 | 0
Cc1ccc(C(=O)C2C(=O)c3ccccc3C2=O)cc1 | 0 | 0 | 0 | 0 | 0 | 0
COc1ccc(-c2ccc(C(=O)N3CCOCC3)c3occc23)c(C)c1 | 0 | 0 | 0 | 0 | 0 | 0
COc1ccc(Cl)cc1NC(=O)c1nnn(CC(=O)Nc2ccc3c(c2)OCO3)c1N | 20 | 0 | 0 | 0 | 0 | 0
CCOc1cc(C(=O)Nc2ccc(N3CCN(C(C)=O)CC3)cc2)cc(OCC)c1OCC | 0 | 18 | 0 | 0 | 0 | 0
CCn1c(=O)c(C(=O)NNC(=O)c2ccccc2Cl)c(O)c2ccccc21 | 0 | 0 | 0 | 54.4 | 0 | 0
CCOC(=O)C1=C[C@@H](C2CCCC2)N(S(=O)(=O)c2ccc([N+](=O)[O-])cc2)[C@H]1c1ccccc1 | 0 | 0 | 0 | 0 | 39 | 0
Cn1c(=O)cc(OCCCC(=O)Nc2cccnc2)c2ccccc21 | 0 | 0 | 0 | 0 | 36.6 | 0
COc1ccc(CCNC(=O)c2cc(S(=O)(=O)N3CCOCC3)cn2C)cc1OC | 0 | 0 | 0 | 0 | 0 | 0
O=C(Nc1cccc(C(F)(F)F)c1)N1CCC(c2nc(-c3ccc(F)cc3)no2)CC1 | 0 | 0 | 0 | 0 | 51.1 | 38.8
CN(CC(=O)NCc1ccc2c(c1)OCO2)S(=O)(=O)c1ccc(F)cc1 | 0 | 0 | 0 | 0 | 0 | 0
CCN1/C(=C/c2ccc3cc(C)ccc3[n+]2CC)Sc2ccccc21 | 0 | 0 | 24 | 0 | 33 | 60
Cc1ccc([C@H]2C[C@@H](O)[C@H](n3cc(C4CC4)nn3)CN2Cc2cccs2)cc1 | 16.8 | 0 | 0 | 0 | 0 | 0
CC(=O)c1c(C)[nH]c(C(=O)OCc2ccccc2)c1C | 0 | 0 | 0 | 0 | 0 | 0
CCCN1C(=O)/C(=C/c2ccc(N3CCCC3)c(C)c2)NC1=S | 0 | 0 | 69.4 | 77.0 | 53.5 | 62.2
Cn1nc(C(F)(F)F)c(/C=N/OC(=O)c2ccccc2)c1SCc1ccccc1Cl | 0 | 0 | 0 | 0 | 30.0 | 0
C=CCn1c(=O)c(C(=O)Nc2ccccc2O)c(O)c2ccccc21 | 0 | 0 | 0 | 0 | 0 | 0
CCOC(=O)N1CCN(c2ccnc3cc(Cl)ccc23)CC1 | 0 | 0 | 0 | 0 | 77.2 | 0
COC(=O)[C@@]12C[C@@H](CC(=O)NCc3cccc(C(F)(F)F)c3)C(=O)N(CCc3ccc(OC)c(OC)c3)C1=CCC(C)(C)C2 | 0 | 0 | 0 | 33 | 27 | 0
Cc1ccc(SCc2[nH]nc3c2C2(C(=O)Nc4ccc([N+](=O)[O-])cc42)C(C#N)=C(N)O3)cc1 (stereo not drawn) | 51 | 25 | 0 | 0 | 0 | 0
CC(CNC(=O)c1cc(COc2ccc3ncccc3c2)on1)c1ccccc1 (stereo not drawn) | 0 | 0 | 0 | 0 | 0 | 29.8
Cc1cc(C(=O)CN2C(=O)CCC2=O)c(C)n1Cc1ccccc1 | 18 | 0 | 0 | 0 | 0 | 0
C/C(=N\NC(=O)c1nnn(-c2nonc2N)c1CSc1ccc(C)cc1)c1cccs1 | 0 | 0 | 0 | 0 | 0 | 0
COc1cc(C(c2c(C(=O)O)[nH]c3ccccc23)c2c(C(=O)O)[nH]c3ccccc23)ccc1OCc1ccccc1 | 0 | 0 | 0 | 0 | 0 | 0
C#CCOCCOCCOCCNc1nc(N2CCN(C(=O)C([C@@H](C)O)n3cc([C@@H](N)CCCCN)nn3)CC2)nc(N2CCN(C(=O)[C@H](CC(N)=O)n3cc(C(N)[C@@H](C)CC)nn3)CC2)n1 (stereo partly drawn) | 0 | 0 | 0 | 0 | 35.0 | 0
SMILES | CHRM4 PAM | CHRM5 PAM | CHRM5 agonist | CHRM4 agonist | CHRM4 antagonist | M5 antag
Cc1ccccc1C(=O)Nc1ccccc1C(=O)N/N=C\c1ccco1 | 31.0 | 0 | 0 | 0 | 0 | 0
CC(C)[N+](C)(C)CC(O)CN(c1ccccc1)c1ccccc1 (stereo not drawn) | 0 | 0 | 0 | 0 | 0 | 27.4
COc1ccc(-c2cc(C(=O)N3CCN(c4ccccc4O)CC3)c3ccccc3n2)cc1OC | 0 | 0 | 0 | 0 | 0 | 28
O=c1[nH]c(=S)[nH]c2c1CN(Cc1ccc(F)cc1)CC2 | 0 | 0 | 0 | 0 | 0 | 0
O=C(C[n+]1cc(-c2ccc(Cl)cc2)n2c1CCC2)Nc1nc(-c2ccccc2)cs1 | 0 | 0 | 0 | 0 | 0 | 0
Cc1cccc(C(=O)NNC(=S)NC(=O)c2cccs2)c1 | 0 | 0 | 66 | 129 | 0 | 0
Cc1cc(C)n(-c2ccc(C(=O)Nc3cccc([N+](=O)[O-])c3)cc2)n1 | 0 | 0 | 0 | 0 | 0 | 27
CCCCOc1cccc(C2C(C(=O)c3cccs3)=C(O)C(=O)N2Cc2cccnc2)c1 (stereo not drawn) | 0 | 0 | 0 | 0 | 0 | 0
O=C(COc1ccc(Br)cc1)N1CCOCC1 | 0 | 18 | 0 | 0 | 0 | 0
Cc1cc(=O)oc2cc(OC(=O)c3ccccc3)ccc12 | 0 | 0 | 0 | 0 | 0 | 0
O=C(Nc1ccccc1C(=O)O)c1ccc(Br)o1 | 0 | 0 | 0 | 0 | 0 | 0
Cc1ccc(NC(=S)NC(NC(=O)c2ccccc2)C(Cl)(Cl)Cl)c(C)c1 (stereo not drawn) | 0 | 0 | 0 | 0 | 0 | 0
CCOc1cc(S(=O)(=O)NCc2ccncc2)ccc1Cl | 0 | 0 | 0 | 0 | 36 | 60
CCC(CC)C(=O)NN(C(=O)c1ccncc1)C1CC(=O)N(c2ccccc2)C1=O (stereo not drawn) | 0 | 0 | 0 | 0 | 0 | 0
CCCc1ncc(C(O)(c2ccccc2)c2ccccc2)n1C | 0 | 0 | 0 | 0 | 62 | 59
COC(=O)CC1=Nc2ccccc2NC(=O)C1 | 0 | 0 | 0 | 0 | 0 | 0
Cc1nc(NC(=O)c2ccc(Br)o2)ccc1Br | 16 | 0 | 0 | 0 | 0 | 0
CCCCN1C(=N)N([C@@H](C)CN2CCC[C@H]2CN2C(N)=NC[C@@H]2Cc2ccccc2)C[C@H]1[C@H](C)CC | 0 | 0 | 0 | 0 | 0 | 0
Cc1ccc(C(C)C)cc1NC(=O)Nc1ccc([N+](=O)[O-])cc1 | 0 | 0 | 0 | 0 | 0 | 28
Cc1ccc(C)c(-n2sc3ccc(F)cc3c2=O)c1 | 0 | 0 | 0 | 33 | 0 | 0
CC(=O)NCCC(=O)N(Cc1ccccc1)c1nc2c(C)cccc2s1 | 0 | 0 | 0 | 0 | 0 | 0
COc1ccc(NC(=O)Nc2cc(C)cc(C)c2)cn1 | 0 | 0 | 0 | 0 | 0 | 0
CC(C)n1cnc2c(N(C)c3ccccc3)nc(N(CCN(C)C)Cc3ccccc3)nc21 | 0 | 0 | 0 | 0 | 0 | 34
Cc1ccc(C(=O)NNC(=S)NC(=O)c2ccc(Cl)cc2Cl)cc1 | 0 | 0 | 77 | 160 | 36 | 0
Cc1ccc2occ(/C=N/NC(=O)c3ccncc3)c(=O)c2c1 | 19.8 | 0 | 0 | 0 | 0 | 0
Cc1ccc(CNCC(O)(c2ccccc2)c2ccc(Cl)cc2)cc1 (stereo not drawn) | 0 | 0 | 0 | 0 | 0 | 0
CCCS(=O)(=O)NC(=O)C1(C)CCN(C(=O)c2snnc2C)C1 (stereo not drawn) | 0 | 0 | 0 | 0 | 0 | 0
CN(CC(=O)N(C)CC(=O)Nc1c(Cl)cccc1Cl)Cc1ccccc1F | 0 | 0 | 0 | 0 | 0 | 0
O=C(CSc1ccc(-c2nc3ccccc3[nH]2)cn1)Nc1ccc(S(=O)(=O)NC2CC2)cc1 | 0 | 0 | 0 | 0 | 31 | 0
c1ccc(CCNc2ncnc3ccccc23)cc1 | 0 | 0 | 0 | 0 | 0 | 30
